# From ChEMBL document CHEMBL3098130, “Discovery of Novel Putative Inhibitors of UDP-GlcNAc 2-Epimerase as Potent Antibacterial Agents” (ACS Med Chem Lett, 2013)
# Tests used:
# Type in all cases: functional
# Bacillus anthracis [1] = experiment: Antibacterial activity against Bacillus anthracis Sterne assessed as growth inhibition at 30 uM measured every 2 mins for 16 to 20 hrs by spectramax 96-well plate reader analysis; conditions: read-out: GI
# Staphylococcus aureus [2] = experiment: Antibacterial activity against methicillin-resistant Staphylococcus aureus assessed as growth inhibition at 3 uM measured every 2 mins for 16 to 20 hrs by spectramax 96-well plate reader analysis; conditions: read-out: GI
# Bacillus anthracis [3] = experiment: Antibacterial activity against Bacillus anthracis Sterne assessed as growth inhibition at 3 uM measured every 2 mins for 16 to 20 hrs by spectramax 96-well plate reader analysis; conditions: read-out: GI
# Staphylococcus aureus [4] = experiment: Antibacterial activity against methicillin-resistant Staphylococcus aureus assessed as growth inhibition at 10 uM measured every 2 mins for 16 to 20 hrs by spectramax 96-well plate reader analysis; conditions: read-out: GI
# Bacillus anthracis [5] = experiment: Antibacterial activity against Bacillus anthracis Sterne assessed as growth inhibition at 10 uM measured every 2 mins for 16 to 20 hrs by spectramax 96-well plate reader analysis; conditions: read-out: GI
# Staphylococcus aureus [6] = experiment: Antibacterial activity against methicillin-resistant Staphylococcus aureus assessed as growth inhibition at 30 uM measured every 2 mins for 16 to 20 hrs by spectramax 96-well plate reader analysis; conditions: read-out: GI
# Bacillus subtilis = experiment: Antibacterial activity against Bacillus subtilis 19659 assessed as growth inhibition measured for 3 days by broth microdilution method
# Method in brief: (§1)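 MIC by broth microdilution against a panel of Gram-positive and Gram-negative strains (ATCC-type numbers where given). Run in triplicate on three different days.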
# Staphylococcus aureus [7] = experiment: Antibacterial activity against Staphylococcus aureus 13709 assessed as growth inhibition measured for 3 days by broth microdilution method; method in brief: as §1
SMILES,inhibition of growth at 30 µM (Bacillus anthracis [1]) [%],inhibition of growth at 3 µM (Staphylococcus aureus [2]) [%],inhibition of growth at 3 µM (Bacillus anthracis [3]) [%],inhibition of growth at 10 µM (Staphylococcus aureus [4]) [%],inhibition of growth at 10 µM (Bacillus anthracis [5]) [%],inhibition of growth at 30 µM (Staphylococcus aureus [6]) [%],"MIC (Bacillus subtilis; Bacillus subtilis, 19659, 72 h, read-out: MIC) [µM]","MIC (Staphylococcus aureus [7]; Staphylococcus aureus, 13709, 72 h, read-out: MIC) [µM]",MIC (Bacillus subtilis) [µM],MIC (Staphylococcus aureus [7]) [µM]
O=C(O)C(Cc1ccccc1)N1C(=O)/C(=C\c2ccc(-c3cccc(Cl)c3)o2)NC1=S (stereo unspecified),90,0,10,0,0,10,–,–,–,–
O=C(O)C(Cc1ccccc1)N1C(=O)/C(=C\c2ccc(-c3ccc(Br)cc3)o2)NC1=S (stereo unspecified),100,10,70,90,100,90,–,–,–,–
O=C(O)C(Cc1ccccc1)N1C(=O)/C(=C\c2ccc(-c3ccc(I)cc3)o2)NC1=S (stereo unspecified),100,0,50,90,100,90,–,–,–,–
O=C(O)C(Cc1ccccc1)N1C(=O)/C(=C\c2ccc(-c3ccc(OC(F)(F)F)cc3)o2)NC1=S (stereo unspecified),100,0,10,10,100,100,–,–,–,–
O=C(O)C(Cc1ccccc1)N1C(=O)/C(=C\c2ccc(-c3ccc(Cl)c(Cl)c3)s2)NC1=S (stereo unspecified),90,10,0,10,110,40,–,–,–,–
O=C(O)C(Cc1ccccc1)N1C(=O)/C(=C\c2ccc(-c3ccc(Cl)c(Cl)c3)o2)NC1=S (stereo unspecified),110,20,110,90,110,100,–,–,–,–
O=C(O)C(Cc1ccccc1)N1C(=O)/C(=C\c2ccc(-c3ccc(Br)c(Cl)c3)s2)NC1=S (stereo unspecified),90,–,20,10,10,0,–,–,–,–
O=C(O)C(Cc1ccccc1)N1C(=O)/C(=C\c2ccc(-c3ccc(Br)c(Cl)c3)o2)NC1=S (stereo unspecified),100,20,100,100,100,100,–,–,–,–
O=C(O)C(Cc1ccccc1)N1C(=O)/C(=C\c2ccc(-c3cc(Cl)cc(Cl)c3)o2)NC1=S (stereo unspecified),100,0,0,10,0,90,–,–,–,–
COc1ccc(-c2ccc(/C=C3/NC(=S)N(C(Cc4ccccc4)C(=O)O)C3=O)o2)cc1Cl (stereo unspecified),100,10,0,10,30,80,–,–,–,–
COc1ccc(-c2ccc(/C=C3/NC(=S)N(C(Cc4ccccc4)C(=O)O)C3=O)s2)cc1 (stereo unspecified),100,0,0,10,0,20,–,–,–,–
O=C(O)C(Cc1ccccc1)N1C(=O)/C(=C\c2ccc(-c3ccc(F)cc3)s2)NC1=S (stereo unspecified),100,20,0,20,10,50,–,–,–,–
O=C(O)C(Cc1ccccc1)N1C(=O)/C(=C\c2ccc(-c3ccc(Cl)cc3)s2)NC1=S (stereo unspecified),100,0,0,0,100,90,–,–,–,–
O=C(O)C(Cc1ccccc1)N1C(=O)/C(=C\c2ccc(-c3ccc(Br)cc3)s2)NC1=S (stereo unspecified),100,20,80,90,100,90,–,–,–,–
O=C1NC(=S)NC(=O)C1=Cc1ccc(-c2ccc(Br)c(Cl)c2)o1,96.6,–,–,–,–,–,–,–,–,–
O=C1Nc2ccccc2/C1=C1/SC(=S)N(C(Cc2ccccc2)C(=O)O)C1=O (stereo unspecified),99.7,–,–,–,–,–,–,–,–,–
O=C(O)[C@@H](Cc1ccccc1)N1C(=O)/C(=C/c2ccc(-c3ccc(Cl)c(Cl)c3)o2)NC1=S,–,–,–,–,–,–,6.8,6.8,–,–
CCC(C(=O)O)N1C(=O)/C(=C\c2ccc(-c3ccc(Cl)c(Cl)c3)o2)NC1=S (stereo unspecified),90,0,0,0,100,90,–,–,–,–
NC(=O)C(Cc1ccccc1)N1C(=O)/C(=C\c2ccc(-c3ccc(Cl)c(Cl)c3)o2)NC1=S (stereo unspecified),90,0,20,30,90,60,–,–,–,–
CCOC(=O)C(Cc1ccccc1)N1C(=O)/C(=C\c2ccc(-c3ccc(Cl)c(Cl)c3)o2)NC1=S (stereo unspecified),0,–,–,0,50,0,–,–,–,–
N#CNC(=O)C(Cc1ccccc1)N1C(=O)/C(=C\c2ccc(-c3ccc(Cl)c(Cl)c3)o2)NC1=S (stereo unspecified),100,0,0,0,100,100,–,–,–,–
CS(=O)(=O)NC(=O)C(Cc1ccccc1)N1C(=O)/C(=C\c2ccc(-c3ccc(Cl)c(Cl)c3)o2)NC1=S (stereo unspecified),90,0,40,30,100,60,–,–,–,–
O=C(NS(=O)(=O)C(F)(F)F)C(Cc1ccccc1)N1C(=O)/C(=C\c2ccc(-c3ccc(Cl)c(Cl)c3)o2)NC1=S (stereo unspecified),100,0,70,80,100,90,–,–,–,–
CCC(C(=O)NS(C)(=O)=O)N1C(=O)/C(=C\c2ccc(-c3ccc(Cl)c(Cl)c3)o2)NC1=S (stereo unspecified),20,0,10,0,0,0,–,–,–,–
O=C(O)[C@H](Cc1ccccc1)N1C(=O)/C(=C\c2ccc(-c3ccc(Cl)c(Cl)c3)o2)NC1=S,–,–,–,–,–,–,–,–,6.8,6.8
O=C(O)C(Cc1ccccc1)N1C(=O)/C(=C\c2ccc(-c3ccccc3)o2)NC1=S (stereo unspecified),20,0,0,10,10,10,–,–,–,–
O=C(O)C(Cc1ccccc1)N1C(=O)/C(=C\c2ccc(-c3ccc(Cl)cc3)o2)NC1=S (stereo unspecified),100,10,0,20,70,90,–,–,–,–
